Experimental data of several laboratories.
Each line is one published result; the experiments were not run side by side.
Target: Glycogen synthase kinase-3 alpha (GSK3A, Homo sapiens, UniProt P49840)

| SMILES | observed | mode | method | concentration | measurement | value |
| --- | --- | --- | --- | --- | --- | --- |
| C1=C/COCc2cc(ccc2OCCN2CCCC2)Nc2nccc(n2)-c2cccc(c2)COC/1 | binding | – | – | 0.1 µM | remaining binding | 100% |
| CC(=O)ON=C1C=CC(=C(C#N)c2ccccc2)C=C1 | enzyme activity | inhibitor | ADP detection | 20 µM | activity vs control | 94% |
| C[C@H]1CC[C@H](n2c3cnccc3c3cnc(Nc4ccc5c(n4)CCN(C(=O)CO)C5)nc32)CC1 | cell-free assay | – | – | 1 µM | remaining signal | 35% |
| COc1ccc2oc(-c3ccc4nc(N)oc4c3)c/c(=N\c3ccccc3NC(=O)CCN)c2c1 | binding | – | – | 1 µM | remaining binding | 94% |
| Cc1ccc(NC(=O)c2ccnc(C(F)(F)F)c2)cc1-c1cc(OCCO)nc(N2CCOCC2)c1 | binding | – | – | 1 µM | remaining binding | 100% |
| CO[C@@H]1[C@H](N(C)C(=O)c2ccccc2)C[C@H]2O[C@]1(C)n1c3ccccc3c3c4c(c5c6ccccc6n2c5c31)C(=O)NC4 | enzyme activity | inhibitor | – | 1 µM | inhibition | 14% |
| CCCCC(=O)Nc1ccc(-c2ccc3ncn(CCC)c(=O)c3c2)cn1 | binding | – | competition with immobilised ligand | 0.5 µM | remaining binding | 94% |
| C=CC(=O)N1CCC([C@@H]2CCNc3c(C(N)=O)c(-c4ccc(Oc5ccccc5)cc4)nn32)CC1 | enzyme activity | inhibitor | – | 1 µM | inhibition | 2% |
| Cc1cc(O)c(-c2ccc([C@@H](C)CN(C)C)cc2)c2c1[nH]c(=O)c1sccc12 | enzyme activity | inhibitor | – | 0.1 µM | inhibition | -5.76% |
